Reference: ChEMBL document CHEMBL1129514 (J Med Chem, 1996)
Where “and” joins values, the source holds several entries; their conditions need not be identical. Equal values may be shown once.

Assays:
[1] = target: T1, 5-hydroxytryptamine receptor 1A (Rattus norvegicus, UniProt P19327); test: Binding affinity towards 5-hydroxytryptamine 1A receptor in the rat brain (hippocampus) using [3H]8-OH-DPAT; type: tissue-based
T1 sequence (P19327 whole entry): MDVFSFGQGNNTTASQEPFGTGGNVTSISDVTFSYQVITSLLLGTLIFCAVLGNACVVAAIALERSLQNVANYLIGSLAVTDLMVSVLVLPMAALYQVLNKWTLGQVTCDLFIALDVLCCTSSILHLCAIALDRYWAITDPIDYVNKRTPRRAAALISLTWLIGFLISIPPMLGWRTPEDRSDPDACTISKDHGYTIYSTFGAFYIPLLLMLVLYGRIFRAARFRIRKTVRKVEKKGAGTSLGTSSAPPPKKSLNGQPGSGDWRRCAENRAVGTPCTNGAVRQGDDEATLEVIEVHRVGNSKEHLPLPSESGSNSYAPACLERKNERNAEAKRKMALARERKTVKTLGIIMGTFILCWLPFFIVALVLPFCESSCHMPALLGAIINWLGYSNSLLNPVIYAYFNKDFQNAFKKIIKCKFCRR
Procedure, shortened: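 Rat hippocampal membranes; competition binding against [3H]-8-OH-DPAT (190 Ci/mmol) using 10-14 drug concentrations, each run in triplicate. Ki derived from at least three independent competition experiments. Remaining conditions follow a previously published procedure.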

Rattus norvegicus [2] = test: Compound was tested for the induction of lower lip retraction in rats at a dose of 1.25 mg/kg; type: functional
Procedure, shortened: (§1)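 Male Wistar rats (220-260 g), compound ip as fresh aqueous solution, 6-8 animals/dose, each used once. Rats caged individually; lower lip retraction scored at 15, 30 and 45 min post-injection: 0 incisors not visible, 0.5 partly, 1 completely visible. Mean ± SEM score; Dunnett's test vs vehicle.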

Rattus norvegicus [3] = test: Compound was tested for the induction of lower lip retraction in rats at a dose of 2.5 mg/kg; type: functional; procedure, shortened: as §1
Rattus norvegicus [4] = test: Compound was tested for the induction of lower lip retraction in rats at a dose of 5 mg/kg; type: functional; procedure, shortened: as §1
Rattus norvegicus [5] = test: Compound was tested for the induction of behavioral syndrome(flat body posture) in rats at a dose of 10 mg/kg; type: functional
Procedure, shortened: (§2)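 Male Wistar rats (220-260 g), reserpine 1 mg/kg sc 18 h before test; compound as fresh aqueous solution ip, rats placed in cages 5 min beforehand. 45-s observation sessions began 3 min after injection, repeated every 3 min over five periods; forepaw treading and flat body posture scored 0 (absent) to 3 (intense). 6-8 rats/dose; mean ± SEM, Dunnett's test.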

Rattus norvegicus [6] = test: Compound was tested for the induction of behavioral syndrome(flat body posture) in rats at a dose of 5 mg/kg; type: functional; procedure, shortened: as §2
Rattus norvegicus [7] = test: Compound was tested for the induction of behavioral syndrome (forepaw treading) in rats at a dose of 10 mg/kg; type: functional; procedure, shortened: as §2
Rattus norvegicus [8] = test: Compound was tested for the induction of behavioral syndrome (forepaw treading) in rats at a dose of 5 mg/kg; type: functional; procedure, shortened: as §2
Rattus norvegicus [9] = test: Effect on the 8-OH-DPAT-Induced Behavior(flat body posture) in Reserpine Pretreated Rats at a dose of 10 mg/kg; type: functional
Procedure, shortened: (§3)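 Reserpinized male Wistar rats (reserpine 1 mg/kg sc, 18 h prior); compound ip 15 min before 8-OH-DPAT 5 mg/kg ip, fresh aqueous solutions. Observations began 3 min after 8-OH-DPAT, repeated every 3 min for 15 min; flat body posture ranked 0-3. 6-8 rats/dose; mean ± SEM, Dunnett's test vs vehicle + 8-OH-DPAT.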

Rattus norvegicus [10] = test: Effect on the 8-OH-DPAT-Induced Behavior(flat body posture) in Reserpine Pretreated Rats at a dose of 5 mg/kg; type: functional; procedure, shortened: as §3

## O=C1c2ccccc2C(=O)N1CCCCN1CCc2ccccc2C1
[1]
  Ki: 0.14 µM

## O=C1CC2(CCCC2)CC(=O)N1CCN1CCc2ccccc2C1
[1]
  Ki: 1.33 µM

## O=C1CC2(CCCC2)CC(=O)N1CCCCN1CCc2ccccc2C1
[1]
  Ki: 0.005 µM
Rattus norvegicus [2]
  LLR score: 1.2
Rattus norvegicus [3]
  LLR score: 1.9
Rattus norvegicus [4]
  LLR score: 2.5
Rattus norvegicus [5]
  Behavioral score: 11
Rattus norvegicus [6]
  Behavioral score: 7.8
Rattus norvegicus [7]
  Behavioral score: 2.7
Rattus norvegicus [8]
  Behavioral score: 2
Rattus norvegicus [9]
  Behavioral score: 13.7 and 7.8
Rattus norvegicus [10]
  Behavioral score: 14.5 and 8.9

## O=C1CC2(CCCC2)CC(=O)N1CCCCN1CCN(c2ncccn2)CC1 [BUSPIRONE]
Rattus norvegicus [2]
  LLR score: 1.6
Rattus norvegicus [3]
  LLR score: 2.3
Rattus norvegicus [4]
  LLR score: 2.4
Rattus norvegicus [5]
  Behavioral score: 6.4
Rattus norvegicus [6]
  Behavioral score: 6.8
Rattus norvegicus [7]
  Behavioral score: 0.6
Rattus norvegicus [8]
  Behavioral score: 0.2
Rattus norvegicus [9]
  Behavioral score: 9.5 and 3.7
Rattus norvegicus [10]
  Behavioral score: 14.3 and 5

## O=C1c2ccccc2C(=O)N1CCN1CCc2ccccc2C1
[1]
  Ki: 41.3 µM

## c1ccc2c(c1)CCNC2 [1,2,3,4-TETRAHYDROISOQUINOLINE]
[1]
  Ki: > 50 µM
